Among the data in ChEMBL document CHEMBL4422632, “Design of Novel Inhibitors of Human Thymidine Phosphorylase: Synthesis, Enzyme Inhibition, in Vitro Toxicity, and Impact on Human Glioblastoma Cancer” (J Med Chem, 2019) are viability and AUC values, retold here.

A short description of data set [1]: Cytotoxicity against African green monkey Vero cells assessed as cell viability at 50 uM after 72 hrs by MTT assay relative to control. The data set is classed as cell-based. Conditions: chlorocebus sabaeus, read-out: Activity. Put shortly: (§1)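 Cells grown in DMEM with 10% FBS at 37 °C, 5% CO₂; seeded 2 x 10³ cells/well, adhered 24 h, then exposed 72 h. MTT: 1 mg/mL for 3 h, formazan in DMSO, absorbance 595 nm. NRU: neutral red 25 µg/mL in serum-free medium for 3 h, desorbed in ethanol:acetic acid:water. Viability as % of untreated control; mean ± SEM of three to five independent experiments in triplicate.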
(Formazan colour is commonly taken as a measure of viable cells.)

Data set [2] is described as follows: Cytotoxicity against human HaCaT cells assessed as cell viability at 500 uM after 72 hrs by MTT assay relative to control. The data set is classed as cell-based. Conditions: read-out: Activity. The method, boiled down:
as §1

A short description of data set [3]: Cytotoxicity against human HaCaT cells assessed as cell viability at 50 uM after 72 hrs by neutral red uptake-based assay relative to control. Conditions: read-out: Activity. The method, boiled down:
as §1

Data set [4] is described as follows: AUC (0 to infinity) in CF1 mouse at 50 mg/kg, ip by non-compartmental analysis. Type of data set: ADME, organism-based. Also on record: dose 50 mg/kg, time infinity, route intraperitoneal. Conditions: in vivo. The method, boiled down: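 Male CF1 mice received a single ip injection of 50 mg/kg in 0.9% saline; 3 animals per time point, killed 0.03, 0.08, 0.25, 0.5, 1 and 2 h after dosing; blood collected in heparin tubes.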

For the molecule `O=c1[nH]c(CNC(CO)CO)c(I)c(=O)[nH]1`, the viability at 72 h, 50 µM is 97% in data set [1] and 110% in data set [3]. Also, in data set [2], the viability at 72 h, 500 µM was 93%. The molecule further came in with an AUC in data set [4] of 17400 ng·h/mL.

What is called AUC is concentration integrated over time.
